Data: ChEMBL document CHEMBL4715860 (J Med Chem, 2020)
Active and inactive are the calls of the source. No cut-off for these calls is given here.

Key:
[1] = Elimination half life in C57BL/6J mouse brain at 10 mg/kg, po administered as single dose by mass spectrometry based UHPLC analysis; type: ADME, organism-based; conditions: read-out: beta t1/2 (converted)
Summary of the method: (§1)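 Female C57BL/6J mice, one oral dose of 10 mg/kg in 20% Captisol; plasma and brain levels over time, n = 3 per time point (mean).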

[2] = Metabolic stability in Sprague-Dawley rat hepatocytes assessed as half-life at 5 uM incubated for 3 hrs by LC-MS analysis; type: ADME, cell-based, Hepatocyte
Summary of the method: (§2)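 Cryopreserved primary hepatocytes in suspension from CD-1 mouse, Sprague-Dawley rat, Beagle dog and human. Compound at 5 μM final (from 10 mM DMSO stock). Samples taken at 0, 15, 60, 90 and 180 min and quenched with ACN plus internal standard. Parent quantified by LC-MS. Hepatocyte-free medium incubations served as negative control; 7-ethoxycoumarin as positive control. Duplicate; CLint per 10^6 cells and t1/2.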

[3] = AUC (0 to 8 hrs) in C57BL/6J mouse brain at 10 mg/kg, po administered once a day for 4 consecutive days by mass spectrometry based UHPLC analysis; type: ADME, organism-based; set-up: route oral, time 4 day, dose 10 mg/kg
Summary of the method: (§3)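 Female C57BL/6J mice given 10 mg/kg p.o. in 20% Captisol once daily for 4 consecutive days. Plasma and brain sampled after the final dose on day 4, n = 3 per time point.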

[4] = Toxicity in Balb/c nude mouse assessed as change in body weight at 100 mg/kg, po administered once daily for 14 days measured for 7 days starting from post last dose; type: organism-based; conditions: in vivo, 504 h, time 21 day
[5] = AUC (0 to 8 hrs) in C57BL/6J mouse plasma at 10 mg/kg, po administered once a day for 4 consecutive days by mass spectrometry based UHPLC analysis; type: ADME, organism-based; set-up: route oral, time 4 day, dose 10 mg/kg; summary of the method: as §3
Mus musculus [6] = test: In vivo inhibition of mTORC1 signalling in C57BL/6J mouse brain assessed as reduction in RPS6 phosphorylation at S235/236 residue at 25 mg/kg, po incubated for 30 mins by Western blot analysis; type: functional, organism-based
Summary of the method: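 Female C57BL/6J mice dosed at 25 mg/kg p.o.; cortex collected 30 min later and lysed. Equal protein run on SDS-PAGE and western blotted for pS6(Ser235/236), pPKB(Ser473) and α-tubulin, detected by HRP secondary antibodies and ECL. Signal expressed as % of control cortex, n = 3, mean ± SEM, unpaired t-test.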

Mus musculus [7] = test: In vivo inhibition of mTORC1 signalling in C57BL/6J mouse assessed as reduction in RPS6 phosphorylation at S235/236 residue in brain at 25 mg/kg, po measured after 8 hrs by Western blot analysis; type: functional, organism-based
Summary of the method: (§4)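 Time course in female C57BL/6J mice after 25 mg/kg p.o.: cortex taken at set time points and western blotted for pS6 and pPKB. Signals quantified against α-tubulin as % of control cortex; n = 3 per time point and n = 9 controls. Brain compound level measured in the same mice.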

[8] = Tmax in C57BL/6J mouse brain at 10 mg/kg, po administered once a day for 4 consecutive days by mass spectrometry based UHPLC analysis; type: ADME, organism-based; conditions: time 4 day
Summary of the method: (§5)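 Female C57BL/6J mice dosed orally at 10 mg/kg in 20% Captisol, either once or once daily for 4 days with sampling after the last dose on day 4. Plasma and brain concentrations followed over time. Tmax taken from at least 3 time points.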

[9] = Metabolic stability in CD1 mouse hepatocytes assessed as half-life at 5 uM incubated for 3 hrs by LC-MS analysis; type: ADME, cell-based, Hepatocyte; summary of the method: as §2
[10] = Cmax in C57BL/6J mouse plasma at 25 mg/kg, po administered as single dose by mass spectrometry based UHPLC analysis; type: ADME, organism-based; set-up: route oral, dose 25 mg/kg
Summary of the method: (§6)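 One oral dose of 25 mg/kg to female C57BL/6J mice. Plasma and brain concentrations followed over time, n = 3 per time point (mean).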

Mus musculus [11] = test: Protection against Tsc1-GFAP knockout induced mortality in Balb/c mouse assessed as increase in survival rate administered orally twice a day measured post last dose; type: functional, organism-based
Summary of the method: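 Tsc1GFAPCKO mice (Tsc1 conditionally inactivated mainly in glia). Oral dosing from P21 at 10, 25, 50 mg/kg qd or 50 mg/kg bid, n = 7–10 per group. Controls were vehicle and a comparator at 10 mg/kg. Body weight tracked. Survival followed from P21 to death or censoring at P90, compared by log-rank test.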

[12] = Cmax in C57BL/6J mouse brain at 25 mg/kg, po administered as single dose by mass spectrometry based UHPLC analysis; type: ADME, organism-based; set-up: route oral, dose 25 mg/kg; summary of the method: as §6
Mus musculus [13] = test: In vivo inhibition of mTORC2 in C57BL/6J mouse assessed as reduction in PKB/Akt phosphorylation at Ser473 in brain at 25 mg/kg, po measured after 0.5 to 2 hrs by Western blot analysis; type: functional, organism-based; conditions: time 0.5-2 hrs; summary of the method: as §4
[14] = Metabolic stability in Beagle dog hepatocytes assessed as parent compound remaining at 5 uM incubated for 3 hrs by LC-MS analysis; type: ADME, cell-based, Canis lupus familiaris, Hepatocyte; conditions: read-out: Stabilty
Summary of the method: (§7)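 Cryopreserved primary hepatocytes in suspension (CD-1 mouse, Sprague-Dawley rat, Beagle dog, human). Compound diluted from 10 mM DMSO stock to 5 μM final. Sampled at 0, 15, 60, 90 and 180 min, protein precipitated with ACN plus internal standard, supernatant analysed by LC−MS. Run in duplicate. 7-ethoxycoumarin as positive control. Hepatocyte-free medium incubations as negative control.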

[15] = Intrinsic clearance in CD1 mouse hepatocytes assessed per million cells at 5 uM incubated for 3 hrs by LC-MS analysis; type: ADME, cell-based, Hepatocyte; conditions: read-out: CLH; summary of the method: as §2
Rattus norvegicus = test: In vivo inhibition of PI3Kalpha Sprague-Dawley rat assessed as increase in plasma glucose concentration at 5 mg/kg, po measured after 8 hrs by glucoseoxidase-peroxide coupled colorimetric assay; type: functional, organism-based
Summary of the method: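 Male Sprague Dawley rats dosed orally at 5 mg/kg; plasma insulin and glucose followed over time against vehicle, n = 3, mean ± SEM.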

[16] = Metabolic stability in Sprague-Dawley rat hepatocytes assessed as parent compound remaining at 5 uM incubated for 3 hrs by LC-MS analysis; type: ADME, cell-based, Hepatocyte; conditions: read-out: Stabilty; summary of the method: as §7
[17] = Metabolic stability in human hepatocytes assessed as parent compound remaining at 5 uM incubated for 3 hrs by LC-MS analysis; type: ADME, cell-based, Hepatocyte; conditions: read-out: Stabilty; summary of the method: as §7
[18] = Toxicity in Tsc1-GFAP knockout Balb/c mouse assessed as change in body weight at 50 mg/kg, po bid; type: organism-based; conditions: in vivo
Summary of the method: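 Tsc1GFAPCKO mice dosed orally from P21 at 10, 25, 50 mg/kg or 50 mg/kg bid. Body weight tracked during the survival study; mean ± SEM.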

Mus musculus [19] = test: In vivo inhibition of mTORC2 in C57BL/6J mouse assessed as reduction in PKB/Akt phosphorylation at Ser473 in brain at 25 mg/kg, po measured after 8 hrs by Western blot analysis; type: functional, organism-based; summary of the method: as §4
[20] = Intrinsic clearance in human hepatocytes assessed per million cells at 5 uM incubated for 3 hrs by LC-MS analysis; type: ADME, cell-based, Hepatocyte; conditions: read-out: CLH; summary of the method: as §2
[21] = AUC (0 to 8 hrs) in male Sprague-Dawley rat brain at 5 mg/kg, po; type: ADME, organism-based; set-up: time < 8 hr, route oral, dose 5 mg/kg; conditions: in vivo
Summary of the method: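 Male Sprague Dawley rats, single oral dose of 5 mg/kg. Plasma and brain concentrations measured over 8 h, n = 3, mean ± SEM; AUC0−8 computed from the time course.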

[22] = Cmax in C57BL/6J mouse brain at 10 mg/kg, po administered as single dose by mass spectrometry based UHPLC analysis; type: ADME, organism-based; set-up: route oral, dose 10 mg/kg; summary of the method: as §1
[23] = Tmax in C57BL/6J mouse plasma at 10 mg/kg, po administered as single dose by mass spectrometry based UHPLC analysis; type: ADME, organism-based; summary of the method: as §5

half-life [1]: 2.9 h
half-life at 5 µM [2]: 2.7 h
AUC at 96 h [3]: 3.05 µg·h/mL
AUC at 96 h [5]: 2.37 µg·h/mL
Tmax [8]: 0.5 h
half-life at 5 µM [9]: 3.35 h
Cmax [10]: 1.83 µg/mL
Cmax [12]: 3.35 µg/mL
remaining at 3 h, 5 µM [14]: 75.6%
hepatocyte CLint at 5 µM [15]: 4.3 µL/min/1e6 cells
remaining at 3 h, 5 µM [16]: 42.3%
remaining at 3 h, 5 µM [17]: 44%
hepatocyte CLint at 5 µM [20]: 5.3 µL/min/1e6 cells
AUC [21]: 3689 ng·h/g
Cmax [22]: 1.43 µg/mL
Tmax [23]: 0.5 h
SMILES: C[C@@H]1COCCN1c1nc(-c2cnc(N)cc2C(F)F)nc(N2[C@H](C)COC[C@@H]2C)n1
Activity [4]: Non-Toxic
inhibition (Mus musculus [6]): Active
inhibition (Mus musculus [7]): inactive
Activity (Mus musculus [11]): Dose-dependent effect
inhibition (Mus musculus [13]): Active
inhibition (Rattus norvegicus): inactive
Activity [18]: Non-Toxic
inhibition (Mus musculus [19]): inactive
